Data taken from ChEMBL document CHEMBL1629690, “Development of hexadecyloxypropyl tenofovir (CMX157) for treatment of infection caused by wild-type and nucleoside/nucleotide-resistant HIV” (Antimicrob Agents Chemother, 2010).

Key:
[1] = tested on: Human immunodeficiency virus 1; test: Antiviral activity against HIV1 7324-1 harboring reverse transcriptase 41L/67N/69N/70R/215F/219E mutant gene infected in human PBMC by ELISA; type: functional, organism-based; conditions: Human immunodeficiency virus 1, 7324-1
How it was run: (§1)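 Fresh PBMCs pooled from at least two HIV- and HBV-seronegative donors, stimulated with PHA 4 μg/ml for 48–72 h and kept in rhIL-2 20 U/ml. Seeded at 5 × 10^4 cells/well and infected with RT-mutant HIV-1 clones at MOI ~0.1. Nine compound concentrations, triplicate wells, 7-day incubation. EC50 reported as mean ± SD of one to three independent experiments.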

[2] = tested on: Human immunodeficiency virus 1; test: Antiviral activity against HIV1 4755-5 harboring reverse transcriptase 41L/44D/67N/69D/118I/210W/215Y/184V mutant gene infected in human PBMC by ELISA; type: functional, organism-based; conditions: Human immunodeficiency virus 1, 4755-5; how it was run: as §1
[3] = tested on: Human immunodeficiency virus 1; test: Antiviral activity against HIV1 7303-3 harboring reverse transcriptase 41L/44D/67N/69D/118I/210W/215Y mutant gene infected in human PBMC by ELISA; type: functional, organism-based; conditions: Human immunodeficiency virus 1, 7303-3; how it was run: as §1
[4] = tested on: Human immunodeficiency virus 1; test: Antiviral activity against HIV1 52534-2 harboring reverse transcriptase 41L//74V/210W/215Y/184V/69SSS mutant gene infected in human PBMC by ELISA; type: functional, organism-based; conditions: Human immunodeficiency virus 1, 52534-2; how it was run: as §1
[5] = tested on: Human immunodeficiency virus 1; test: Antiviral activity against HIV1 71361-1 harboring reverse transcriptase 65R mutant gene infected in human PBMC by ELISA; type: functional, organism-based; conditions: Human immunodeficiency virus 1, 71361-1; how it was run: as §1
[6] = tested on: Human immunodeficiency virus 1; test: Antiviral activity against HIV1 isolate 057 expressing wild type reverse transcriptase gene by phenosense assay; type: functional, organism-based; conditions: Human immunodeficiency virus 1, isolate 057
How it was run: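 In the PhenoSense recombinant virus assay, virus was tested against increasing drug concentrations. EC50 came from the inhibition curve and was compared with a drug-sensitive reference virus.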

[7] = tested on: Human immunodeficiency virus 1; test: Antiviral activity against HIV1 isolate 058 harboring reverse transcriptase M41L/D67N/K70R/L210W/T215F/K219Q mutant gene by phenosense assay; type: functional, organism-based; conditions: Human immunodeficiency virus 1, isolate 058
How it was run: (§2)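 Recombinant-virus PhenoSense HIV assay run on a panel of 30 NRTI-resistant HIV-1 mutants and two wild-type viruses. Each virus is tested across increasing drug concentrations to give an inhibition curve and EC50. Fold change is the test recombinant EC50 divided by the EC50 of the drug-sensitive wild-type reference virus.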

[8] = tested on: Human immunodeficiency virus 1; test: Antiviral activity against HIV1 isolate 060 harboring reverse transcriptase M41L/D67N/K70R/L210W/T215Y/K219E mutant gene by phenosense assay; type: functional, organism-based; conditions: Human immunodeficiency virus 1, isolate 060; how it was run: as §2
[9] = tested on: Human immunodeficiency virus 1; test: Antiviral activity against HIV1 isolate 061 harboring reverse transcriptase M41L/D67N/K70R/M184V/L210W/T215Y/K219E mutant gene by phenosense assay; type: functional, organism-based; conditions: Human immunodeficiency virus 1, isolate 061; how it was run: as §2
[10] = tested on: Human immunodeficiency virus 1; test: Antiviral activity against HIV1 isolate 066 harboring reverse transcriptase 184V mutant gene by phenosense assay; type: functional, organism-based; conditions: Human immunodeficiency virus 1, isolate 066; how it was run: as §2
[11] = tested on: Human immunodeficiency virus 1; test: Antiviral activity against HIV1 isolate 071 harboring reverse transcriptase 65R/S68N/184V mutant gene by phenosense assay; type: functional, organism-based; conditions: Human immunodeficiency virus 1, isolate 071; how it was run: as §2
[12] = tested on: Human immunodeficiency virus 1; test: Antiviral activity against HIV1 isolate 160 harboring reverse transcriptase S68G/V75(I/T)/F77L/Y115F/F116Y /Q151M mutant gene by phenosense assay; type: functional, organism-based; conditions: Human immunodeficiency virus 1, isolate 160; how it was run: as §2
[13] = tested on: Human immunodeficiency virus 1; test: Antiviral activity against HIV1 isolate 174 harboring reverse transcriptase M184V mutant gene obtained as site-directed mutant of NL4-3 by phenosense assay; type: functional, organism-based; conditions: Human immunodeficiency virus 1, isolate 174; how it was run: as §2
[14] = tested on: Human immunodeficiency virus 1; test: Antiviral activity against HIV1 isolate 180 harboring reverse transcriptase K65R mutant gene obtained as site-directed mutant of NL4-3 by phenosense assay; type: functional, organism-based; conditions: Human immunodeficiency virus 1, isolate 180; how it was run: as §2
[15] = tested on: Human immunodeficiency virus 1; test: Antiviral activity against HIV1 isolate 185 harboring reverse transcriptase T215Y mutant gene by phenosense assay; type: functional, organism-based; conditions: Human immunodeficiency virus 1, isolate 185; how it was run: as §2
[16] = tested on: Human immunodeficiency virus 1; test: Antiviral activity against HIV1 isolate 192 harboring reverse transcriptase M41L/T215Y mutant gene by phenosense assay; type: functional, organism-based; conditions: Human immunodeficiency virus 1, isolate 192; how it was run: as §2
[17] = tested on: Human immunodeficiency virus 1; test: Antiviral activity against HIV1 isolate 194 harboring reverse transcriptase M41L/T215Y/M184V mutant gene by phenosense assay; type: functional, organism-based; conditions: Human immunodeficiency virus 1, isolate 194; how it was run: as §2
[18] = tested on: Human immunodeficiency virus 1; test: Antiviral activity against HIV1 isolate 203 harboring reverse transcriptase M41L/L210W/T215Y/M184V mutant gene by phenosense assay; type: functional, organism-based; conditions: Human immunodeficiency virus 1, isolate 203
How it was run: (§3)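 PhenoSense HIV recombinant virus assay: patient-derived HIV-1 with major NRTI resistance mutations tested against increasing drug concentrations to give inhibition curves. EC50 is the concentration giving 50% inhibition. Fold change is the test recombinant EC50 divided by the EC50 of a drug-sensitive wild-type reference virus. Panel of 30 NRTI-resistant isolates plus two wild-type viruses.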

[19] = tested on: Human immunodeficiency virus 1; test: Antiviral activity against HIV1 isolate 206 harboring reverse transcriptase D67N/K70R mutant gene by phenosense assay; type: functional, organism-based; conditions: Human immunodeficiency virus 1, isolate 206; how it was run: as §3
[20] = tested on: Human immunodeficiency virus 1; test: Antiviral activity against HIV1 isolate 212 harboring reverse transcriptase L210W/T215Y mutant gene by phenosense assay; type: functional, organism-based; conditions: Human immunodeficiency virus 1, isolate 212; how it was run: as §3
[21] = tested on: Human immunodeficiency virus 1; test: Antiviral activity against HIV1 isolate 217 harboring reverse transcriptase D67N/K70E/M184V mutant gene by phenosense assay; type: functional, organism-based; conditions: Human immunodeficiency virus 1, isolate 217; how it was run: as §3
[22] = tested on: Human immunodeficiency virus 1; test: Antiviral activity against HIV1 isolate 058 harboring reverse transcriptase M41L/D67N/K70R/L210W/T215F/K219Q mutant gene by phenosense assay relative to wild type; type: functional; how it was run: as §2
[23] = tested on: Human immunodeficiency virus 1; test: Antiviral activity against HIV1 isolate 066 harboring reverse transcriptase 184V mutant gene by phenosense assay relative to wild type; type: functional; how it was run: as §2
[24] = tested on: Human immunodeficiency virus 1; test: Antiviral activity against HIV1 isolate 067 harboring reverse transcriptase A62V/D67G/T69SVG/V75I/T215I mutant gene by phenosense assay relative to wild type; type: functional; how it was run: as §2
[25] = tested on: Human immunodeficiency virus 1; test: Antiviral activity against HIV1 isolate 071 harboring reverse transcriptase 65R/S68N/184V mutant gene by phenosense assay relative to wild type; type: functional; how it was run: as §2
[26] = tested on: Human immunodeficiency virus 1; test: Antiviral activity against HIV1 isolate 157 harboring reverse transcriptase L74V/M184V mutant gene by phenosense assay relative to wild type; type: functional; how it was run: as §2
[27] = tested on: Human immunodeficiency virus 1; test: Antiviral activity against HIV1 isolate 162 harboring reverse transcriptase A62V/V75I/F77L/Y115F/F116Y/Q151M/M184V mutant gene by phenosense assay relative to wild type; type: functional; how it was run: as §2
[28] = tested on: Human immunodeficiency virus 1; test: Antiviral activity against HIV1 isolate 192 harboring reverse transcriptase M41L/T215Y mutant gene by phenosense assay relative to wild type; type: functional; how it was run: as §2
[29] = tested on: Human immunodeficiency virus 1; test: Antiviral activity against HIV1 isolate 203 harboring reverse transcriptase M41L/L210W/T215Y/M184V mutant gene by phenosense assay relative to wild type; type: functional; how it was run: as §3
[30] = tested on: Human immunodeficiency virus 1; test: Antiviral activity against HIV1 isolate 206 harboring reverse transcriptase D67N/K70R mutant gene by phenosense assay relative to wild type; type: functional; how it was run: as §3
[31] = tested on: Human immunodeficiency virus 1; test: Antiviral activity against HIV1 isolate 211 harboring reverse transcriptase D67N/K70R/T215F/K219E/M184V mutant gene by phenosense assay relative to wild type; type: functional; how it was run: as §3
[32] = tested on: Human immunodeficiency virus 1; test: Antiviral activity against HIV1 isolate 215 harboring reverse transcriptase D67N/K70E mutant gene by phenosense assay relative to wild type; type: functional; how it was run: as §3

CCCCCCCCCCCCCCCCOCCCOP(=O)(O)CO[C@H](C)Cn1cnc2c(N)ncnc21 [TENOFOVIR EXALIDEX]
EC50 [1]: 3.8 nM | EC50 [2]: 3.1 nM | EC50 [3]: 19 nM | EC50 [4]: 9 nM | EC50 [5]: 13 nM | EC50 [6]: 1.6 nM | EC50 [7]: 8.5 nM | EC50 [8]: 9.6 nM | EC50 [9]: 6.1 nM | EC50 [10]: 1.4 nM | EC50 [11]: 2.7 nM | EC50 [12]: 3.7 nM | EC50 [13]: 1.2 nM | EC50 [14]: 4.7 nM | EC50 [15]: 5 nM | EC50 [16]: 3.9 nM | EC50 [17]: 2.9 nM | EC50 [18]: 1.9 nM | EC50 [19]: 5.6 nM | EC50 [20]: 2.8 nM | EC50 [21]: 1.5 nM | fold change (FC) [22]: 4.6 | fold change (FC) [23]: 0.73 | fold change (FC) [24]: 31 | fold change (FC) [25]: 1.5 | fold change (FC) [26]: 0.36 | fold change (FC) [27]: 1.6 | fold change (FC) [28]: 2.1 | fold change (FC) [29]: 1 | fold change (FC) [30]: 3 | fold change (FC) [31]: 1 | fold change (FC) [32]: 1.2

C[C@H](Cn1cnc2c(N)ncnc21)OCP(=O)(O)O [TENOFOVIR ANHYDROUS]
EC50 [1]: 6500 nM | EC50 [2]: 5400 nM | EC50 [3]: > 8500 nM | EC50 [4]: > 6500 nM | EC50 [5]: > 8000 nM | EC50 [6]: 650 nM | EC50 [7]: 2700 nM | EC50 [8]: 3600 nM | EC50 [9]: 2000 nM | EC50 [10]: 530 nM | EC50 [11]: 940 nM | EC50 [12]: 1700 nM | EC50 [13]: 410 nM | EC50 [14]: 1600 nM | EC50 [15]: 1800 nM | EC50 [16]: 1400 nM | EC50 [17]: 1000 nM | EC50 [18]: 750 nM | EC50 [19]: 2000 nM | EC50 [20]: 1000 nM | EC50 [21]: 500 nM | fold change (FC) [22]: 3.5 | fold change (FC) [23]: 0.69 | fold change (FC) [24]: 22 | fold change (FC) [25]: 1.2 | fold change (FC) [26]: 0.29 | fold change (FC) [27]: 1.4 | fold change (FC) [28]: 1.8 | fold change (FC) [29]: 0.97 | fold change (FC) [30]: 2.6 | fold change (FC) [31]: 0.91 | fold change (FC) [32]: 0.96

Cc1cn([C@H]2C[C@H](N=[N+]=[N-])[C@@H](CO)O2)c(=O)[nH]c1=O [ZIDOVUDINE]
EC50 [1]: 330 nM | EC50 [2]: 100 nM | EC50 [3]: 3000 nM | EC50 [4]: 350 nM | EC50 [5]: 2.7 nM | EC50 [6]: 17 nM | EC50 [7]: 9600 nM | EC50 [8]: 16000 nM | EC50 [9]: 2200 nM | EC50 [10]: 17 nM | EC50 [11]: 11 nM | EC50 [12]: 2500 nM | EC50 [13]: 9 nM | EC50 [14]: 14 nM | EC50 [15]: 1000 nM | EC50 [16]: 560 nM | EC50 [17]: 180 nM | EC50 [18]: 87 nM | EC50 [19]: 770 nM | EC50 [20]: 210 nM | EC50 [21]: 4 nM | fold change (FC) [22]: 350 | fold change (FC) [23]: 0.63 | fold change (FC) [24]: >920 | fold change (FC) [25]: 0.41 | fold change (FC) [26]: 0.22 | fold change (FC) [27]: 150 | fold change (FC) [28]: 20 | fold change (FC) [29]: 3.2 | fold change (FC) [30]: 28 | fold change (FC) [31]: 7 | fold change (FC) [32]: 0.21
